# Sampled rows, rich in hits. Any-hit rate of the full collection: about 11%.
# mHtt clearance – mutant huntingtin protein clearance; AID 853; HeLa Exon1htt(103Q)mCFP, aggregate imaging; zero = plate's median compound well; inhibition, % at 1.5 µM; hit rate 0.42% among 47,000;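 active = inhibition of aggregate fluorescence above about 70%, also judged a hit by eye on the cell image, limit read from the data, passing the limit was not always enough; inconclusive = no rule stated for this call; inactive = not judged a hit on image review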;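 also: cells exposed to compound for three days before fixation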
# RORA act – activators of human nuclear receptor RORA; CHO-K1 Gal4-RORA LBD luciferase reporter, luminescence; percent increase over mock-subtracted basal signal; activation, % at 10 µM; hit rate 1.5% among 65,000;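 active = activation above the mean of all tested compounds plus 3 SD, cut at about 49% in these data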;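 also: 0% = DMSO-treated RORA cells and 100% = added signal equal to DMSO minus mock-transfected cells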
# D1 allo mod – D1 dopamine receptor (human) allosteric modulation; P21728; HEK293 D1, CRE-luciferase, dopamine EC30 potentiation; actives deviate in either direction; B-score at 10 µM; hit rate 5.9% among 58,000;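 active = luminescence count or its row- and column-corrected plate score outside the 99.7% band of the plate's sample wells, on either side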
# M1 antag – blocks the rat M1 muscarinic receptor response to acetylcholine. CHO-M1 cells, Fluo-4 calcium, ACh EC80 antagonist mode; hits give low values. P08482. AID 628. hit rate 3.4% among 64,000. B-score at 10 µM;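 active = calcium fluorescence response, raw or row-and-column corrected B-score, differing from the plate sample mean either way at a set confidence level, mostly lower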
# Target sequence (P08482 whole entry, looked up): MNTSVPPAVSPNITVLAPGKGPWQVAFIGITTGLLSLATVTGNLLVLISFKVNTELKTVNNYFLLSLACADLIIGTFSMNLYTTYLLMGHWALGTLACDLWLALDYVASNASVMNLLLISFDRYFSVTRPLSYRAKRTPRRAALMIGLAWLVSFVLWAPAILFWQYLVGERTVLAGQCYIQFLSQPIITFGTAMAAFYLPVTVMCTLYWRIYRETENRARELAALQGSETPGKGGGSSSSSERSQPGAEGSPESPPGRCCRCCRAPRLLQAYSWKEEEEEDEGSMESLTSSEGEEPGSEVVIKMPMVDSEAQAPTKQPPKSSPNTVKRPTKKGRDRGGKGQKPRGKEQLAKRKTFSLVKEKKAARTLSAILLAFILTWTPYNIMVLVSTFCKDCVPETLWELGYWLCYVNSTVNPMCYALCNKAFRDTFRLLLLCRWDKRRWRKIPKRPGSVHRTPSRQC
# M1 ag – M1 muscarinic receptor agonism. CHO-M1 cells, Fluo-4 calcium fluorescence, agonist mode; hits give high values. B-score at 10 µM. hit rate 3% among 64,000;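 active = fluorescence rise, raw or as B-score row- and column-corrected plate score, outside the 99.7% band of its plate's samples, either direction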
# SF-1 act – activates the human nuclear receptor SF-1 | CHO-K1 Gal4-SF-1 LBD luciferase reporter; % increase over DMSO SF-1-specific signal | Q13285 | hit rate 1.9% among 65,000 | activation, % at 10 µM;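 active = activation above the mean activation of all tested compounds plus 3 SD, cut at about 50% in these data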
#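 Assay system: CHO-K1 cells co-transfected with Gal4 DBD–human SF-1 LBD, 5xGal4 luciferase reporter; doses: 10 µM only; incubation: 20 h compound exposure at 37 °C after 1 h cell settling; signal: luciferase light emission; evaluation: percent activation versus DMSO; repeats: one test per compound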
# M1 ag confirm – rat M1 muscarinic agonism, confirmation. shares compounds with M1 ag. CHO-M1 cells, Fluo-4 calcium fluorescence, agonist mode; actives lie on both sides. fluorescence change (max-min) at 10 µM. hit rate 19% among 1,700. AID 1488;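 active = fluorescence change differs from the solvent-only DMSO control mean at a set confidence level in both duplicate runs; inconclusive = differs from solvent-only control mean in just one of two runs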;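 also: an EC20 dose of acetylcholine follows compound addition during the same imaging run; raw fluorescence intensity difference in instrument units with no normalization to controls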
# M4 agonist ctr – rat M4 muscarinic agonism, M1 counter-screen; shares compounds with M1 ag; CHO M4/Gqi5 cells, Fluo-4 calcium fluorescence, agonist mode; actives lie on both sides; fluorescence change (max-min) at 10 µM; hit rate 9% among 1,700; AID 1741;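 active = fluorescence change differing from the plate's solvent-only control wells at 99.7% confidence in both duplicates, whether higher or lower; inconclusive = differs from solvent controls in only one of two duplicates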
# An asterisk follows results filed as active; ? = inconclusive; . = no result given.
SMILES,mHtt clearance,RORA act,D1 allo mod,M1 antag,M1 ag,SF-1 act,M1 ag confirm,M4 agonist ctr
CCOC(=O)c1cc(CC)sc1NC(=O)Cc1ccccc1,-60.7,.,.,.,.,.,.,.
O=C(CSc1nc2ccc(Cl)cc2[nH]1)NCc1ccco1,-9.6,13.7,0.733,-0.366,3.07*,3.3,-24.9*,-74*
COC(=O)CSc1nnc(CNc2ccc(OC)cc2)n1C,28.8,-4.4,-0.606,0.561,-0.242,-11.6,.,.
Cc1cccc(N2CCN(C(=O)C3CCCN(S(=O)(=O)c4cnc[nH]4)C3)CC2C)c1 (configuration not stated),.,-7.0,-0.306,-0.197,-0.296,7.1,.,.
COc1cccc(NC(=O)CCN2CCN(C)CC2)c1,-207.8,-17.0,-0.0445,.,.,16.0,.,.
O=C(CSc1cn(CCNC(=O)c2cccs2)c2ccccc12)NC1CCCC1,35.8,.,.,.,.,.,.,.
Cc1ccc2nc(-c3ccccn3)cc(C(=O)NC3CCN(C)CC3)c2c1,6.1,-8.0,-0.868,-0.177,-2.28*,11.3,-20.2,-46
Cc1cc(C)n(-c2nc3c(c(=O)[nH]c(=O)n3C)n2Cc2ccc(F)cc2)n1,-34.4,-1.7,0.353,-1.84,0.421,4.1,.,.
Cc1cccc(Cn2cnc3c(nnn3Cc3ccccc3F)c2=O)c1,.,19.3,-0.142,-2.69*,10.8*,13.3,-34.2*,-72.2
CCn1cc(C(=O)Nc2ccc(NC(=O)c3ccco3)cc2)c(=O)c2ccc(C)nc21,.,-19.7,1.51,0.355,-0.601,-13.0,.,.
Cc1ccc(NC(=O)CN2CC(C)SC2=NC2CCCCC2)cc1 (configuration not stated),-40.5,16.5,-0.0208,-0.566,-0.751,-9.4,.,.
O=C(C1CCN(S(=O)(=O)c2cccc3nsnc23)CC1)N1CC=C(c2ccccc2)CC1,.,-15.8,0.293,-1.32,7.48*,-7.5,-9.85,-32.1
O=C(Nc1cccc(Cl)c1)Nc1nccs1,12.1,71.9*,-1.26,-1.21,3.54*,31.6,-11.3,?
CC(=O)c1cccc(NC(=O)C2CCCN2S(=O)(=O)c2cccc3cccnc23)c1 (configuration not stated),.,-13.2,-0.308,0.0867,-0.402,-23.8,.,.
CCCC(=O)Nc1nc(-c2ccc3c(c2)OCCO3)cs1,2.9,63.3*,.,-0.14,3.21*,60.8*,10,-13.6
COc1ccc(C2=CC(c3sccc3C)n3nnnc3N2)cc1 (configuration not stated),.,13.7,0.161,0.0527,-2.02,42.9,.,.
O=c1c2ccccc2nc2n1CCN2Cc1ccc(Cl)cc1,.,-6.8,-2.59,-1.77,5.61*,-20.4,?,-58.8
O=C(c1ccco1)N1CCN(C(=O)c2cc(-c3ccccn3)nc3ccccc23)CC1,0.0,-20.8,0.668,0.458,3.28*,-0.3,?,-74.2
COc1ccc(N2CCN(c3nc4c(c(=O)[nH]c(=O)n4C)n3Cc3ccccc3Cl)CC2)cc1,.,7.2,1.12,-0.032,-0.357,-0.9,.,.
COc1ccc(C(=O)N(CN2CCCC2=O)c2nccs2)cc1OC,-142.8,-12.1,.,0.0061,-0.468,16.0,.,.
CN1CCN(C(=O)c2ccc(C3SCC(=O)N3Cc3ccco3)cc2)CC1 (configuration not stated),.,-11.1,0.119,0.304,0.571,-26.8,.,.
Cc1sc2ncnc(N3CCN(CCOc4ccc(Cl)cc4)CC3)c2c1C,42.2,.,.,.,.,.,.,.
Cc1ccc(C(=O)CCNc2ccc(F)c(Cl)c2)o1,.,-1.4,0.718,.,.,2.5,.,.
CCNc1cc2n(c(=O)n1)CCc1cc(OC)c(OC)cc1-2,-38.7,-18.0,1.78,0.824,0.857,-6.8,.,.
O=C(c1cc(-c2ccccc2)nc2ccccc12)N1CCN(c2ccccn2)CC1,-36.8,1.1,-2.74,-1.2,4.07*,6.3,-15.8,-41
SMILES,mHtt clearance,RORA act,D1 allo mod,M1 antag,M1 ag,SF-1 act,M1 ag confirm,M4 agonist ctr
Cn1c(C(=O)NC2CCCCCC2)cc2c(=O)n(C)c3ccccc3c21,1.1,20.0,-1.21,-0.952,3.76*,8.5,?,?
Cc1ccc(NC(=O)CN(C)S(=O)(=O)c2cccc3nsnc23)cc1Cl,-50.2,3.8,0.266,0.00791,-0.0232,7.8,.,.
O=C(OCn1nnc2ccccc2c1=O)c1ccc2c(=O)n3c(nc2c1)CCC3,.,-4.7,0.676,1.23,0.161,-0.3,.,.
Cc1sc2nc3n(c(=O)c2c1C)NC(=O)CC3,.,-10.9,.,-2.42,-0.147,-2.7,.,.
CCOc1ncccc1C(=O)Nc1ccc2c(C)cc(=O)oc2c1,.,-14.7,-0.24,0.445,13.4*,6.0,?,?
Cc1ccc(NC(=O)c2noc3c2CCCCC3)cc1C,.,-3.6,0.256,-0.0415,0.448,-1.1,.,.
O=C1CSC(c2nn(-c3ccccc3)cc2-c2cc3ccccc3oc2=O)N1Cc1ccco1 (configuration not stated),.,-12.0,-0.206,-0.254,3.17*,16.7,11.2,-38.3
O=C1CNCc2[nH]c3ccccc3c2N1c1ccccc1,.,-5.2,1.78,0.0519,-0.756,3.1,.,.
Cn1c(C(=O)NCCN2CCc3ccccc3C2)cc2c(=O)n(C)c3ccccc3c21,.,6.4,-0.312,-2.02,2.91*,16.3,?,-48.9
CCn1cc(C(=O)Nc2ccccc2C(=O)OC)c(=O)c2ccc(C)nc21,.,-14.5,1.08,0.216,-0.019,17.9,.,.
O=C(CSc1ccc2nnc(-c3ccccn3)n2n1)N1CCN(c2ccccc2)CC1,26.6,-4.7,-0.51,-0.585,3.25*,8.1,-8.52,?
COc1ccc(NC(=O)c2oc3ccc(S(=O)(=O)N4CCC5(CC4)OCCO5)cc3c2C)cc1,.,29.1,-3.27*,-2.17,13.2*,12.2,?,-27
CC(=O)N1CCC(C(=O)Nc2ccccc2)(N(Cc2ccccc2)C(=O)c2cccnc2)CC1,.,2.1,-0.599,-0.321,-0.527,0.6,.,.
CCn1c(CSc2nccn2C)nc2cc(C(=O)O)ccc21,.,-0.7,-0.767,0.218,7.24*,-6.3,10.8,-37.7
O=C(c1ccco1)N1CCN(CC2CC3C=CC2C3)CC1 (configuration not stated),11.1,23.8,-0.0357,-2.41*,6.21*,28.8,?,-57.4

# High-throughput results: PubChem, several laboratories
